HCV core dimer: inhibitors of HCV core protein dimerization, primary screen, biochemical, TR-FRET, high-throughput. TR-FRET GST/Flag-core106 dimerization, 1536-well. actives 0.33% (n = 300,000). inhibition, % at 5 µM;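 active = inhibition above the mean of all tested compounds plus 3 SD, set per screening campaign, cut at about 45% in these data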
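Assay system: Tagged HCV core106 pair (GST and Flag) | Buffer or medium: KF-containing HEPES buffer, pH 7.45, DTT, CHAPS, BSA | Also added: Eu donor and XL665 acceptor anti-tag antibodies | Dosing: One concentration, 5 µM, in 0.5% DMSO | Timing: 4 h at 22.5 °C | Technique: TR-FRET 671 and 617 nm emission | Repeats: Singlicate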
NS3 helicase inh: inhibitors of HCV NS3 helicase, primary screen, biochemical, Cy5 molecular beacon fluorescence. inhibition, % at 10.9 µM. AID 1800, 2009. NS3 helicase DNA unwinding. Hepatitis C virus NS3 helicase. actives 0.56% (n = 290,000);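 active = inhibition above the mean of all tested compounds plus 3 SD, set per campaign, cut at about 35% in these data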
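Material: hepatitis C virus NS3 helicase domain fragment enzyme; measured by: Cy5 fluorescence, 0 and 60 min reads; control set: DMSO and thioflavine S; incubation: 60 min unwinding reaction at 25 °C after ATP addition; read-out basis: % inhibition from 60/0 min fluorescence ratio, DMSO 0%, thioflavine S 100%; repeats: singlicate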
PABP polyA inh: PABP poly(A) RNA binding inhibitors, primary screen, biochemical, fluorescence polarization, uHTS | Polyadenylate-binding protein 1 (Homo sapiens), P11940 | inhibition, % at 35 µM | actives 1% (n = 290,000);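 note: calls also rest on retests at 20 µM and on dose response follow-up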
Target sequence (P11940 whole entry, looked up): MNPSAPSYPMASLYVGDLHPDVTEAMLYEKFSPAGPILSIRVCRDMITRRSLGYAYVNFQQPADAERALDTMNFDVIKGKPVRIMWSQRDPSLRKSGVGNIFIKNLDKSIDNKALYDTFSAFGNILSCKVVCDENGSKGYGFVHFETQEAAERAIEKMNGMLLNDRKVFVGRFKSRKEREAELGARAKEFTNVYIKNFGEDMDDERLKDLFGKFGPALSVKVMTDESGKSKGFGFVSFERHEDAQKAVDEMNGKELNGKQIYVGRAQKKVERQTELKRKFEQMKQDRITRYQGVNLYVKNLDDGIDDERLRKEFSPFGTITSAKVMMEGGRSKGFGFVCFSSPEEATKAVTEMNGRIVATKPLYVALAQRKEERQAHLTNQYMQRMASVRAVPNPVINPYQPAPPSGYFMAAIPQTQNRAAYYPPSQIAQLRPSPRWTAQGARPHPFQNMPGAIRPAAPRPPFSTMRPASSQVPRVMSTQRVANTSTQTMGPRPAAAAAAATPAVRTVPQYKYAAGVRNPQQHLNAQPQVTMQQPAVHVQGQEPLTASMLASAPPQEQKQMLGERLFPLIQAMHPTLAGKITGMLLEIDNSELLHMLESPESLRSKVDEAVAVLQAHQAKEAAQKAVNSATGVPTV
DNA FID counter-1: compounds displacing fluorescent DNA intercalator, primary screen, artefact control for HCV NS3 helicase inhibitor project, biochemical, FID fluorescence. inhibition, % at 7.9 µM. actives 0.17% (n = 290,000). DNA fluorescent intercalator displacement; in the data active = inhibition above about 37%;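 note: higher means more ethidium bromide displaced from hairpin DNA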
eIF4H FP inh: human eIF4H binding inhibitors, primary screen, translation initiation inhibitor project, biochemical, uHTS, fluorescence polarization; Eukaryotic translation initiation factor 4H (Homo sapiens), Q15056; eIF4H fluorescence polarization binding assay; inhibition, % at 35 µM; actives 0.94% (n = 290,000);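 note: calls also rest on retests at 20 µM and on dose response follow-up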
PABP1 MLLE inh: inhibitors of PABP1 MLLE–PAM2 peptide binding, primary screen, biochemical, fluorescence polarization, FITC-PAM2, GST-MLLE; Polyadenylate-binding protein 1 (Homo sapiens), P11940; inhibition, % at 20 µM; actives 0.36% (n = 360,000); in the data active = inhibition above about 35%, passing the limit was not always enough
NS3 hel confirm: HCV NS3 helicase inhibitors, retest, confirmation, biochemical, Cy5 molecular beacon fluorescence, triplicate | shares compounds with NS3 helicase inh | NS3 helicase DNA unwinding | inhibition, % at 10.9 µM | actives 31% (n = 1,600);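 active = inhibition above the mean of all tested compounds plus 3 SD, cutoff set per campaign, cut at about 36% in these data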
DNA FID counter-2: compounds displacing fluorescent DNA intercalator, artefact control for HCV NS3 helicase inhibitor project, biochemical, FID fluorescence, triplicate | DNA fluorescent intercalator displacement | shares compounds with NS3 helicase inh | actives 4% (n = 1,600) | inhibition, % at 7.9 µM; in the data active = inhibition above about 37%;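 note: higher means more displacement of ethidium bromide from the DNA hairpin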
DNA FID DR: compounds displacing fluorescent intercalator from DNA, dose response, counter-screen for HCV NS3 helicase inhibitor project, biochemical, fluorescence. shares compounds with NS3 helicase inh. fluorescent intercalator displacement from DNA. IC50, µM. 120 tested, under 10 active. AID 2172, 2009
Large screens that a line does not name were inactive (follow-up assays come after a bar, where shown). A selection: hits, their analogues and other compounds. The true share with any hit is near 2%. Unless noted, the rule behind the calls is not given here.

COc1cccc(/C=C/C(=O)OCC(=O)NC2CC2)c1OC	none (no result: HCV core dimer, NS3 helicase inh, PABP polyA inh, DNA FID counter-1, eIF4H FP inh)
Cc1ccc(NC(=O)C(C)N2CCCc3ccccc32)cc1S(=O)(=O)N1CCOCC1 (stereo unspecified)	none (no result: HCV core dimer, NS3 helicase inh, PABP polyA inh, DNA FID counter-1, eIF4H FP inh)
CCOC(=O)Cn1c(=NC(=O)C2COc3ccccc3O2)sc2cc(S(N)(=O)=O)ccc21 (stereo unspecified)	NS3 helicase inh 56 | NS3 hel confirm inactive | DNA FID counter-2 inactive
CC(C)C[C@H](NC(=O)[C@H](Cc1ccccc1)n1c(=O)[nH]c2ccccc2c1=O)C(=O)N1CCC[C@@H]1C(=O)O	NS3 helicase inh 39.0 | NS3 hel confirm inactive | DNA FID counter-2 inactive
COc1cc(/C=N/Nc2ccc(Cl)c(C(=O)O)c2)ccc1OCC(=O)N1C(C)CCCC1C (stereo unspecified)	NS3 helicase inh 45.2 | NS3 hel confirm 69.8 | DNA FID counter-2 inactive
O=C(O)c1cc(-c2ccco2)nn1-c1ccc(Cl)cc1	NS3 helicase inh 44.0 (no result: HCV core dimer) | NS3 hel confirm 83.2 | DNA FID counter-2 inactive
O=C(C1=C(O)C(=O)N(Cc2ccco2)C1c1cccc(Cl)c1)c1ccco1 (stereo unspecified)	NS3 helicase inh 48.3 | NS3 hel confirm inactive | DNA FID counter-2 inactive
Cc1cccc(N(CC(=O)NC2CCCCC2)C(=O)CCCC(=O)Nc2ccccn2)c1	none
COc1ccc(CCNC(=O)/C=C/c2ccco2)cc1	NS3 helicase inh 41 | NS3 hel confirm inactive | DNA FID counter-2 inactive
CN(C)C(=O)c1ccc(NC(=O)c2cccc(-n3cnnn3)c2)cc1	none (no result: HCV core dimer, NS3 helicase inh, PABP polyA inh, DNA FID counter-1, eIF4H FP inh)
CCc1ccc2c(c1)NC(=O)C2(C)Cc1ccccc1OC (stereo unspecified)	none (no result: HCV core dimer, NS3 helicase inh, PABP polyA inh, DNA FID counter-1, eIF4H FP inh)
Cc1cc(O)c(C(C)C)cc1N=Nc1ccccc1C(=O)O	none
CCC(C)[C@H](NC(=O)C1(c2ccccc2)CCN(C(=O)OC(C)(C)C)CC1)C(=O)N[C@@H](C(=O)O)c1ccccc1 (stereo partly specified)	NS3 helicase inh 47 | NS3 hel confirm inactive | DNA FID counter-2 inactive
COc1cccc(/C(O)=C2/C(=O)C(=O)N(Cc3ccco3)C2c2ccncc2)c1 (stereo unspecified)	none
COc1ccccc1N1CCN(Cc2cc(=O)c(OCC(=O)NC3CCCC3)co2)CC1	none (no result: NS3 helicase inh, PABP polyA inh, DNA FID counter-1, eIF4H FP inh)
O=C(NCc1ccco1)c1ccc(N2CCCCC2)c([N+](=O)[O-])c1	NS3 helicase inh 50 | NS3 hel confirm inactive | DNA FID counter-2 inactive
CCOC(=O)N1CCN(C(=O)CSc2nnc(C3COc4ccccc4O3)o2)CC1 (stereo unspecified)	none
[O-][N+](=Cc1ccccc1)c1ccc(Cl)cc1	none (no result: HCV core dimer, NS3 helicase inh, PABP polyA inh, DNA FID counter-1, eIF4H FP inh)
CCCCCCCC(=O)N/N=C/c1ccc([N+](=O)[O-])o1	NS3 helicase inh 39.2 | NS3 hel confirm inactive | DNA FID counter-2 inactive
O=C1C(=O)N(Cc2ccco2)C(c2cccc(Cl)c2)/C1=C(\O)c1ccc2c(c1)OCCO2 (stereo unspecified)	NS3 helicase inh 46.7 | NS3 hel confirm 83.0 | DNA FID counter-2 inactive | DNA FID DR inactive
O=[N+]([O-])/C(Cl)=C(/NCCO)C(Cl)=C(Cl)Cl	none (no result: HCV core dimer, NS3 helicase inh, PABP polyA inh, DNA FID counter-1, eIF4H FP inh)
O=C(O)CN1C(=O)/C(=C/c2cccc(Cl)c2)Oc2ccccc21	NS3 helicase inh 54 | NS3 hel confirm 59 | DNA FID counter-2 inactive
COc1ccc(-n2c(SCC(=O)Nc3ccc(C(=O)O)cc3)nnc2-c2cccs2)cc1	NS3 helicase inh 63.5 | NS3 hel confirm inactive | DNA FID counter-2 inactive
Cc1ccc(C(C)NC(=O)COC(=O)C2=COCCO2)cc1C (stereo unspecified)	none (no result: HCV core dimer, NS3 helicase inh, PABP polyA inh, DNA FID counter-1, eIF4H FP inh)
O=C(CCl)Nc1nc(-c2ccco2)c(-c2ccco2)s1	NS3 helicase inh 60.9 | NS3 hel confirm 63.3 | DNA FID counter-2 inactive | DNA FID DR inactive
Cc1cccn2c(=O)c3cc(C#N)c(=NC(=O)c4ccco4)n(Cc4ccco4)c3nc12	PABP polyA inh inconclusive, eIF4H FP inh inconclusive
CCOC(=O)C1Nc2ccc(C(=O)O)cc2C2C=CCC12 (stereo unspecified)	NS3 helicase inh 54, PABP polyA inh 94, eIF4H FP inh 96, PABP1 MLLE inh 50 | NS3 hel confirm 67 | DNA FID counter-2 inactive
Cc1ccc(/C=C/C(=O)Nc2ncc(C)s2)o1	NS3 helicase inh 50.3 | NS3 hel confirm inactive | DNA FID counter-2 inactive
CCc1cccc(OCC2Cn3c(nc4c3c(=O)[nH]c(=O)n4C)O2)c1 (stereo unspecified)	none
CCSc1nc2sc3c(c2c(=O)n1CC)CCC3	none (no result: HCV core dimer)
Cc1cccn2c(=O)c(/C=C(\C#N)C(=O)NCc3ccco3)c(N3CCOCC3)nc12	none
CCCCCCSc1ccc([C@@H]2[C@H]3C(=O)N(CC)C(=O)[C@H]3[C@]3(C(=O)OC)CCCN23)cc1	none (no result: NS3 helicase inh, PABP polyA inh, DNA FID counter-1, eIF4H FP inh)
COc1ccccc1-c1ccc(/C=C2/C=C(C)OC2=O)o1	none
O=C(O)c1ccccc1NC(=O)C1CCN(S(=O)(=O)c2cccc3nsnc23)CC1	none
Cc1ccc(C)n1-c1sc2c(c1C(=O)O)CCCC2	none
CC(CNC(=O)CN1C(=O)NC2(CCOc3ccccc32)C1=O)c1ccccc1 (stereo unspecified)	none (no result: HCV core dimer, NS3 helicase inh, PABP polyA inh, DNA FID counter-1, eIF4H FP inh)

Source: PubChem (several laboratories)
